# In ChEMBL document CHEMBL1130061, “Discovery and biological activity of orally active peptidyl trifluoromethyl ketone inhibitors of human neutrophil elastase” (J Med Chem, 1997):
# pKi: −log10 of the molar value. Peptide text beside a SMILES is read from it.
# Legend:
# Cricetinae gen. sp. [1] = test: Inhibition at the oral dose of 25 mg/kg 30 min prior to […] dose of 10 microg of HNE in hamster; format: functional, Cricetulus griseus
# Neutrophil elastase = molecular target: T1, Neutrophil elastase (Homo sapiens, UniProt P08246); test: Inhibitory activity against Human Neutrophil Elastase by HNE-catalyzed hydrolysis of MeO-Suc-Ala-Ala-Pro-Val-pNa
# T1 sequence (P08246 whole entry): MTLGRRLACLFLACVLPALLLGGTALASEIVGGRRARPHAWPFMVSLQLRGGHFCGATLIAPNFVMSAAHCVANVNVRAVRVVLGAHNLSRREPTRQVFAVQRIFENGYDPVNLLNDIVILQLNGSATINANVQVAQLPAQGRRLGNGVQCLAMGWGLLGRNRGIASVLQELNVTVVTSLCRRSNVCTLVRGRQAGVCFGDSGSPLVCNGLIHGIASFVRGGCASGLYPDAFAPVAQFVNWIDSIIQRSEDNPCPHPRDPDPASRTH
# Mesocricetus auratus [2] = species on record: Mesocricetus auratus; test: Reduction in wet lung weight relative to the body weight in hamsters
# Mesocricetus auratus [3] = test: Oral administration at a dose of 37.5 mg/kg 30 min prior to HNE (100 mg/hamster) and reduction in the number of white blood cells was reported
# Mesocricetus auratus [4] = test: Oral administration at a dose of 37.5 mg/kg 30 min prior to HNE and reduction in the number of white blood cells was reported
# Cricetinae gen. sp. [5] = test: Inhibition at the oral dose of 10 mg/kg 30 min prior to […] dose of 50 microg of HNE in hamster; format: functional, Cricetulus griseus
# Summary of the method: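 Anesthetized hamsters received HNE (50 µg/hamster) intratracheally, with the compound given orally as a solution in 10% PEG/PBS 30 min beforehand. Lung hemorrhage was quantified 4 h later by spectrophotometric hemoglobin measurement in lung lavage. Percent inhibition is relative to HNE and saline controls: 100% equals saline, 0% equals HNE.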
pKi (Neutrophil elastase),SMILES,inhibition in vivo at 25 mg/kg (Cricetinae gen. sp. [1]) [%],Lw/Bw (Mesocricetus auratus [2]),Reduction (Mesocricetus auratus [3]) [%],Reduction (Mesocricetus auratus [4]) [%],inhibition in vivo at 10 mg/kg (Cricetinae gen. sp. [5]) [%]
6.77,CC(C)[C@H](NC(=O)N1CCOCC1)C(=O)N1CCC[C@H]1C(=O)N[C@H](C(=O)C(F)(F)C(F)(F)F)C(C)C,69,,,,
7.35,CC(=O)N[C@H](C(=O)N1CCC[C@H]1C(=O)N[C@H](C(=O)C(F)(F)F)C(C)C)C(C)C (HELM PEPTIDE1{[ac].V.P.V.[FC(F)(F)[*:1]]}$$$$V2.0),,8,-120,,
8.77,CC(C)C(NC(=O)C1CCCN1C(=O)[C@H](C(C)C)N(CCCc1ccccc1)CCCc1ccccc1)C(=O)C(F)(F)F.Cl (stereo partly drawn),,-23,-39,,
8.49,CC(C)c1cc(C(C)C)c(S(=O)(=O)N[C@H](C(=O)N2CCCC2C(=O)NC(C(=O)C(F)(F)F)C(C)C)C(C)C)c(C(C)C)c1 (stereo partly drawn),,-17,-186,,
8.89,CC(C)[C@H](NC(=O)Oc1ccccc1)C(=O)N1CCC[C@H]1C(=O)N[C@H](C(=O)C(F)(F)F)C(C)C,,62,,77,91
8.28,CC(C)C(NC(=O)C1CCCN1C(=O)[C@@H](NS(=O)(=O)c1ccc([N+](=O)[O-])cc1)C(C)C)C(=O)C(F)(F)F (stereo partly drawn),,-36,-118,,
7.60,CC(C)[C@H](NC(=O)c1ccc(C(=O)N2CCOCC2)cc1)C(=O)N1CCC[C@H]1C(=O)N[C@H](C(=O)C(F)(F)C(F)(F)F)C(C)C,74,,,,
,COc1ccc(C(=O)N[C@H](C(=O)N2CCC[C@H]2C(=O)N[C@H](C(=O)C(F)(F)F)C(C)C)C(C)C)cc1,,77,,91,84
